Active and inactive are the calls of the source. No cut-off for these calls is given here.
Legend:
Colon 26 [1] = experiment: Photo-toxicity in mouse Colon 26 cells assessed as reduction in cell surviving fraction at 0.5 Jcm'-2 of continuous illumination with 350 to 700 nm light incubated for 48 hrs by sulforhodamine B assay; assay type: functional, cell-based; details: Colon 26, 48 h
Summary of the method: (§1)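 Colo-26 cells were incubated 1 h in the dark with 0.1–0.5 μM […], then irradiated up to 1.0 J cm^-2 with 350–700 nm tungsten–halogen light (3.7–4.1 mW cm^-2). Cells were kept 48 h and survival was measured by sulforhodamine B assay.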

Colon 26 [2] = experiment: Photo-toxicity against mouse Colon 26 cells at 0.15 uM incubated in dark for 1 hr then irradiated with light dose of 1 Jcm'-2 of 613 nm laser light measured after 48 hrs by sulforhodamine B assay; assay type: functional, cell-based
Summary of the method: (§2)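 Colo-26 murine colon carcinoma cells were grown in RPMI 1640 with L-glutamine, 10% FBS and 1% penicillin–streptomycin. They were plated at 10 000 cells/well and held 24 h. Selenorhodamine was added at 0.15 μM (final) and cells were kept 1 h in the dark. Cells were then irradiated with a tunable dye laser at λmax ± 2 nm, 3.2 mW cm⁻², to 1 J cm⁻². Medium was replaced, followed by 48 h at 37 °C, 5% CO₂. Viability was read by sulforhodamine B at 570 nm.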

Colon 26 [3] = experiment: Potentiation of doxorubicin-induced cytotoxicity against mouse Colon 26 cells at 0.15 uM incubated in dark for 1 hr then irradiated with light dose of 1 Jcm'-2 of 613 nm laser light measured after 48 hrs by sulforhodamine B assay; assay type: functional, cell-based
Summary of the method: (§3)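 Colo-26 cells were plated at 10 000/well and held 24 h. Doxorubicin (0.005, 0.05, 0.5, 1.0 or 5.0 μM) was added with 0.15 μM selenorhodamine, both diluted in RPMI from stocks, with Dox-only and dye-only wells. After 1 h in the dark, cells were laser-irradiated at λmax ± 2 nm, 3.2 mW cm⁻², 1 J cm⁻². Fresh medium, then 48 h at 37 °C, 5% CO₂. Surviving fraction by SRB absorbance at 570 nm; six replicates.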

Colon 26 [4] = experiment: Potentiation of doxorubicin-induced cytotoxicity against mouse Colon 26 cells at 0.15 uM incubated in dark for 1 hr by sulforhodamine B assay; assay type: functional, cell-based
Summary of the method: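 Colo-26 cells were plated at 10 000/well and held 24 h. Doxorubicin (0.005–5.0 μM) was applied with or without 0.15 μM selenorhodamine, with Dox-only and dye-only controls, for 1 h in the dark with no irradiation. Medium was replaced, then 48 h at 37 °C, 5% CO₂. Surviving fraction by sulforhodamine B assay (570 nm); six replicates; Student's t-test pairwise.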

[5] = Lipophilicity, log P of the compound by pH 7.4 at 23 degC by UV-visible spectrophotometry based shake flask method; assay type: physicochemical; details: buffer
Summary of the method: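 Shake-flask method. A saturated n-octanol solution of dye was mixed with an equal volume of PBS, pH 7.4, at 23 °C for 3–5 min, then left 1 h to settle. The concentration in each layer was measured by UV–visible spectrophotometry.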

[6] = Permeability in MDCK2-MDR1 cells assessed as cell associated fraction by measuring mass fraction extracted from cell monolayer by methanol wash after 1 hr flux in apical to basolateral direction at 5 uM in presence of 4.3 mg/ml BSA and in presence of P-gp inhibitor LSN335984 by mass spectrometry; assay type: ADME, cell-based, Canis lupus familiaris; details: dog, mdck-ii
Summary of the method: (§4)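 MDCKII-MDR1 cells seeded at 50 000 cells cm^-2 on Transwell polycarbonate filters, used on day 6. After a rinse in DPBSH at 37 °C, monolayers were preincubated 30 min in 4.3 mg mL^-1 BSA/DPBSH with or without 5 μM P-gp inhibitor LSN 335984. Then 5 μM dye was added apically and run 1 h AB flux at 37 °C with nutation. Monolayers were rinsed in cold DPBS and extracted 3 min in methanol, and compound was quantified by LC-MS/MS. Cell-associated value is the percentage of added mass recovered.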

Colon 26 [7] = experiment: Photo-toxicity in mouse Colon 26 cells assessed as reduction in cell surviving fraction at 1 Jcm'-2 of continuous illumination with 350 to 700 nm light incubated for 48 hrs by sulforhodamine B assay; assay type: functional, cell-based; details: Colon 26, 48 h; summary of the method: as §1
[8] = Permeability in MDCK2-MDR1 cells assessed as cell associated fraction by measuring mass fraction extracted from cell monolayer by methanol wash after 1 hr flux in apical to basolateral direction at 5 uM in presence of 4.3 mg/ml BSA and in absence of P-gp inhibitor LSN335984 by mass spectrometry; assay type: ADME, cell-based, Canis lupus familiaris; details: dog, mdck-ii; summary of the method: as §4
Colon 26 [9] = experiment: Photo-toxicity in mouse Colon 26 cells assessed as reduction in cell surviving fraction at 15 Jcm'-2 of continuous illumination with 360 to 800 nm light incubated for 48 hrs by sulforhodamine B assay; details: Colon 26, 48 h
[10] = Selectivity index, ratio of LD50 dark toxicity against mouse Colon 26 cells to EC50 for Photo-toxicity against mouse Colon 26 cells 1 Jcm'-2 of continuous illumination with 350 to 700 nm light; assay type: cell-based; details: read-out: Ratio LD50/EC50
Colon 26 [11] = experiment: Photo-toxicity in mouse Colon 26 cells assessed as reduction in cell surviving fraction at 0.15 uM at >5 Jcm'-2 of continuous illumination with 350 to 700 nm light incubated for 48 hrs by sulforhodamine B assay; assay type: functional, cell-based
Colon 26 [12] = experiment: Drug uptake in mouse Colon 26 cells at 0.5 uM in presence of 100 uM verapamil by flow cytometry; assay type: ADME, cell-based; details: colon 26, 0.5 µM
Summary of the method: (§5)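 Colo-26 cells given 0.5 μM dye for 1 h, with or without 100 μM verapamil. Uptake read by flow cytometry as relative fluorescence, excitation 561 nm and emission 710 nm. Error bars are SD.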

Colon 26 [13] = experiment: Photo-toxicity in mouse Colon 26 cells assessed as reduction in cell surviving fraction at =< 0.5 uM and up to 1 Jcm'-2 of continuous illumination with 350 to 700 nm light incubated for 48 hrs by sulforhodamine B assay; assay type: functional, cell-based
Summary of the method: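 Colo-26 cells, 10 000 per well, grown 24 h in RPMI 1640 with 10% FBS. Dye at ≤0.5 μM for 1 h in the dark. Irradiated up to 1.0 J cm^-2 with 350–700 nm tungsten–halogen light at 3.7–4.1 mW cm^-2, then 48 h at 37 °C. Survival by sulforhodamine B at 570 nm.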

Colon 26 [14] = experiment: Dark toxicity in mouse Colon 26 cells assessed as cell surviving fraction at 0.1 to 0.5 uM incubated for 1 hr by sulforhodamine B assay; assay type: cell-based; details: colon 26, 1 h
Summary of the method: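 Colo-26 murine colon carcinoma cells, 10 000 per well, grown 24 h in RPMI 1640 with 10% FBS. Dye at 0.1–0.5 μM for 1 h in the dark, then fresh medium and 48 h at 37 °C, 5% CO2. Viability by sulforhodamine B, absorbance at 570 nm, reported as surviving fraction.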

Colon 26 [15] = experiment: Drug uptake in mouse Colon 26 cells at 0.5 uM in absence of 100 uM verapamil by flow cytometry; assay type: ADME, cell-based; details: colon 26, 0.5 µM; summary of the method: as §5
[16] = Photo-stability assessed as drug degradation exposed to after 230 Jcm'-2 of continuous illumination with 350 to 800 nm light in solutions of 10% CH3OH in pH 7.4 buffer; assay type: physicochemical; details: solution of 10% CH3OH in pH 7.4 buffer, read-out: Drug degradation
[17] = Photo-stability assessed as drug degradation exposed to after 230 Jcm'-2 of continuous illumination with 500 to 800 nm light in solutions of 10% CH3OH in pH 7.4 buffer; assay type: physicochemical; details: solution of 10% CH3OH in pH 7.4 buffer, read-out: Drug degradation
Colon 26 [18] = experiment: Photo-toxicity in mouse Colon 26 cells assessed as reduction in cell surviving fraction at 0.15 uM at 1 Jcm'-2 of continuous illumination with 350 to 700 nm light incubated for 48 hrs by sulforhodamine B assay; assay type: functional, cell-based
Colon 26 [19] = experiment: Potentiation of 1 uM doxorubicin-induced cytotoxicity against mouse Colon 26 cells assessed as cell surviving fraction at 0.15 uM incubated in dark for 1 hr then irradiated with light dose of 1 Jcm'-2 of 611 nm laser light measured after 48 hrs by sulforhodamine B assay; assay type: functional; summary of the method: as §3
Colon 26 [20] = experiment: Potentiation of 0.5 uM doxorubicin-induced cytotoxicity against mouse Colon 26 cells at 0.15 uM incubated in dark for 1 hr then irradiated with light dose of 1 Jcm'-2 of 611 nm laser light measured after 48 hrs by sulforhodamine B assay; assay type: functional, cell-based; summary of the method: as §3
Colon 26 [21] = experiment: Photo-toxicity against mouse Colon 26 cells at 0.15 uM incubated in dark for 1 hr then irradiated with light dose of 1 Jcm'-2 of 611 nm laser light measured after 48 hrs by sulforhodamine B assay; assay type: functional, cell-based; summary of the method: as §2

Row | Compound | EC50 (Colon 26 [1]) [nM] | Activity (Colon 26 [4]) | logD [5] | EC50 (Colon 26 [7]) [nM] | fold change (FC) (Colon 26 [12]) | Activity (Colon 26 [13]) | Activity (Colon 26 [14]) | Drug uptake (Colon 26 [15]) | further results
1 | CN1CCC(C)(C)c2cc3c(-c4ccc(C(=O)N5CCCCC5)s4)c4ccc(=[N+](C)C)cc-4[se]c3cc21.[Cl-] | > 500 | inactive | 2.23 | 410 | – | – | – | – | Activity (Colon 26 [2]): inactive; Activity (Colon 26 [3]): inactive; Activity [6]: 39%; Activity [8]: 16%
2 | CN(C)c1ccc(-c2cc(-c3ccc(N)cc3)[s+]c(-c3ccc(N)cc3)c2)cc1 | – | – | – | – | – | – | – | – | EC50 (Colon 26 [9]): 70 nM
3 | CCN(CC)C(=O)c1ccc(-c2c3ccc(=[N+](C)C)cc-3[se]c3cc4c(cc23)C(C)(C)CCN4C)s1.[Cl-] | 310 | inactive | 2.26 | 300 | 5 | – | – | – | selectivity ratio [10]: 26; Activity (Colon 26 [2]): inactive; Activity (Colon 26 [3]): inactive; Activity (Colon 26 [11]): Active
4 | CCN(CC)C(=S)c1ccc(-c2c3ccc(=[N+](C)C)cc-3sc3cc4c(cc23)C(C)(C)CCN4C)s1.F[P-](F)(F)(F)(F)F | – | – | – | – | 1.3 | inactive | > 0.95 | Active | –
5 | CCN(CC)C(=S)c1ccc(-c2c3ccc(=[N+](C)C)cc-3[se]c3cc4c(cc23)C(C)(C)CCN4C)s1.[Cl-] | 200 | inactive | 2.41 | 170 | 1.3 | – | – | Active | selectivity ratio [10]: 56; degraded [16]: 50%; degraded [17]: 50%; Activity (Colon 26 [18]): Active; Activity (Colon 26 [19]): <=0.2; Activity (Colon 26 [20]): Active; Activity (Colon 26 [21]): Active
6 | CCN(CC)C(=O)c1ccc(-c2c3ccc(=[N+](C)C)cc-3sc3cc4c(cc23)C(C)(C)CCN4C)s1.F[P-](F)(F)(F)(F)F | – | – | – | – | 7 | inactive | > 0.95 | – | –
7 | CN1CCC(C)(C)c2cc3c(-c4ccc(C(=S)N5CCCCC5)s4)c4ccc(=[N+](C)C)cc-4[se]c3cc21.[Cl-] | 220 | inactive | 1.61 | 140 | – | – | – | Active | degraded [16]: 50%; degraded [17]: 50%; Activity (Colon 26 [18]): Active; Activity (Colon 26 [19]): <=0.2; Activity (Colon 26 [20]): Active; Activity [6]: 55%; Activity (Colon 26 [21]): Active; Activity [8]: 45%
8 | CN1CCC(C)(C)c2cc3c(-c4ccc(C(=O)N5CCCCC5)s4)c4ccc(=[N+](C)C)cc-4sc3cc21.F[P-](F)(F)(F)(F)F | – | – | – | – | – | inactive | > 0.95 | – | –
9 | CN1CCC(C)(C)c2cc3c(-c4ccc(C(=S)N5CCCCC5)s4)c4ccc(=[N+](C)C)cc-4sc3cc21.F[P-](F)(F)(F)(F)F | – | – | – | – | – | inactive | > 0.95 | Active | Drug uptake (Colon 26 [12]): Not Active
